# The list is not random: actives were taken first. Their share in the collection is about 2.3%.
# TRPC4 potent – TRPC4 (mouse) allosteric potentiation; 310,000 compounds, 0.42% hits; Q9QUQ5; HEK293 TRPC4beta/mu-opioid, DAMGO EC20, Fluo-4 Ca2+ flux; hits give high values; B-score at 10 µM;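 active = B-score of calcium response area above 5 SD of library B-scores, with initial fluorescence ratio within 5 SD of library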;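 also: B-score of integrated fluorescence ratio over time as area under calcium response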
# Target sequence (Q9QUQ5 whole entry, looked up): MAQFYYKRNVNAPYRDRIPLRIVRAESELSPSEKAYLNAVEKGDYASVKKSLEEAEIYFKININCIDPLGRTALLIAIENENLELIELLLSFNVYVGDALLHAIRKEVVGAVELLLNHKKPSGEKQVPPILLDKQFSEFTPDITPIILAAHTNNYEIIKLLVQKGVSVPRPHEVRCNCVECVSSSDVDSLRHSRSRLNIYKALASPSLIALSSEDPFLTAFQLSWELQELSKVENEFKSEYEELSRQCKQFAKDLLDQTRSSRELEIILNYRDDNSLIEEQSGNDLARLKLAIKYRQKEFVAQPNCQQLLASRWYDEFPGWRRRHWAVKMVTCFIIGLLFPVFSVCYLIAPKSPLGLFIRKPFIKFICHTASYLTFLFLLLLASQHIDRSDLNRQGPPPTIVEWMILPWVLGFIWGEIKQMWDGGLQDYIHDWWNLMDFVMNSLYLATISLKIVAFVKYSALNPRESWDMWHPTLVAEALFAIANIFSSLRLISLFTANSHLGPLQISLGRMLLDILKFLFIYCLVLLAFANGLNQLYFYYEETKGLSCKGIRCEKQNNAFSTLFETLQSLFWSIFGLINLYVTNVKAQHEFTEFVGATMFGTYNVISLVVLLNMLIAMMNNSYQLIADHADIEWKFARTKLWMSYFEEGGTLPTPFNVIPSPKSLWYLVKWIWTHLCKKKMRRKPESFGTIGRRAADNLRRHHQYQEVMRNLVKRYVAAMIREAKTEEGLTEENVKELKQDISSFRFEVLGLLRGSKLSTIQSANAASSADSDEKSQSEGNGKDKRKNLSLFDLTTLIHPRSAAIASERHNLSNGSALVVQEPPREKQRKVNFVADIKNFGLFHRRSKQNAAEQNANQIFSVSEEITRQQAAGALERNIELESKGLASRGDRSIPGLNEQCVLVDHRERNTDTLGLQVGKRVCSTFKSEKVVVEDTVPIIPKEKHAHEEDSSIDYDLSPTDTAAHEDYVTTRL
# TRPC6 activator – mouse TRPC6 channel activation; Q61143; HEK293-TRPC6 membrane potential dye fluorescence; hits give high values; B-score at 10 µM; 310,000 compounds, 0.13% hits; AID 2550;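 active = B-score of the integrated fluorescence ratio above library mean plus 3 SD, and starting fluorescence ratio within library mean plus 5 SD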;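 also: higher score means more depolarization so channel activation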
# TRPC4 inh – TRPC4 (mouse) channel inhibition; Q9QUQ5; HEK293 TRPC4beta/mu-opioid, DAMGO-evoked Fluo4 calcium flux; hits give low values; B-score at 10 µM; 300,000 compounds, 0.39% hits; AID 2247;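 active = B-score over 3 SD under the library average, no early fluorescence shift, positive overall ratio signal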
#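 Assay system: HEK293 cells with stable TRPC4beta plus mu-opioid receptor expression. Dosing: single dose. Measured by: Fluo4 Ca2+ flux fluorescence. Also added: DAMGO in two steps, submaximal then maximal. Read-out: B score from integrated Fluo4 fluorescence ratio.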
# TRPC6 inhibitor – inhibitors of mouse TRPC6 channel. HEK293-TRPC6, membrane potential dye, ACh-evoked depolarization; hits give low values. B-score at 10 µM. 310,000 compounds, 1.1% hits;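 active = B-score under library mean minus 3 SD, initial fluorescence not abnormally high, positive integrated signal ratio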;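 also: B-score derived from integrated fluorescence ratio over the kinetic read; more negative B-score means stronger inhibition of depolarization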
# TRPC4 agonist – activators of mouse TRPC4 channel | 310,000 compounds, 0.49% hits | B-score at 10 µM | Q9QUQ5 | HEK293 TRPC4beta/mu-opioid, Fluo4 calcium fluorescence; hits give high values;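 active = B-score above 5 SD of library B-scores, and initial fluorescence ratio not above library mean plus 5 SD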;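 also: positive B-score marks a calcium rise read as TRPC4 activation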
#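 Technique: kinetic Fluo4 calcium fluorescence; Test system: TRPC4beta and mu-opioid receptor HEK293 stable cells; Measure: B-scored integrated calcium fluorescence ratio; Benchmarks: low control buffer alone, high control maximal DAMGO; Schedule: 45 min room-temperature Fluo4 loading, 110 s read.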
# TRPC4 sel inh 2 – second selectivity test of TRPC6 inhibitors: effect on mouse TRPC4; shares compounds with TRPC6 inhibitor; HEK293 TRPC4/MOR, membrane potential dye fluorescence; channel activated by saturating DAMGO dose; inhibition, % at 10 µM; 920 compounds, 42% hits;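 active = compounds whose fluorescence signal differed from control wells by over 3 SD, either direction, in both duplicate plates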
# TRPC4 spec – selectivity of TRPC6 inhibitors: effect on mouse TRPC4 | shares compounds with TRPC6 inhibitor | HEK293 TRPC4/mu-opioid, membrane potential fluorescence | activity change, negative = inhibition, % at 10 µM | 920 compounds, 61% hits | AID 2777;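 active = rise or fall in signal beyond 3 SD of buffer-only wells in both replicate plates, either sign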;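 also: integrated kinetic ratio of fluorescence range over baseline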
# HEK293 MPD ctr 2-1 – parental HEK293 nonspecific activity of TRPC6 inhibitors, second screen | parental HEK293 membrane potential dye fluorescence; maximal acetylcholine challenge after compound addition | signal change vs control, % at 10 µM | 920 compounds, 31% hits | shares compounds with TRPC6 inhibitor;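 active = membrane potential signal moving either way by over 3 SD of the maximum-effect control, in both duplicate plates, meaning non-specific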
# HEK293 MPD ctr-1 – counter-screen for TRPC6 inhibitors: effect in parental HEK293 cells; 920 compounds, 60% hits; shares compounds with TRPC6 inhibitor; AID 2780; membrane potential signal change, % at 10 µM; parental HEK293 membrane potential dye fluorescence;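 active = membrane potential signal shifting up or down by more than 3 SD of buffer-only wells, on both duplicate plates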
# HEK293 MPD ctr-2 – checks TRPC6 modulator effects in parental HEK293 cells. shares compounds with TRPC6 inhibitor. membrane potential dye fluorescence. membrane potential signal change, % at 10 µM. 2,400 compounds, 51% hits. AID 488924;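 active = membrane potential signal moves up or down beyond 5 SD from buffer-only wells, on both duplicate plates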
# HEK293 MPD ctr 2-2 – parental HEK293 nonspecific activity of TRPC6 modulators, second screen; shares compounds with TRPC6 inhibitor; 2,400 compounds, 14% hits; membrane potential dye fluorescence; after compound, maximal acetylcholine stimulation; inhibition, % at 10 µM;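 active = membrane potential signal drops by more than 5 SD from the mean control signal, in both duplicate plates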;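 also: plate controls were acetylcholine ECmax control wells for no effect and buffer only wells for full effect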
# TRPC4 ctr mod – selectivity of TRPC6 modulators against mouse TRPC4; shares compounds with TRPC6 inhibitor; 2,400 compounds, 69% hits; percent change from control (negative = decrease, positive = increase), % at 10 µM; HEK293 TRPC4/mu-opioid, membrane potential fluorescence;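 active = membrane potential signal moved up or down beyond 5 SD of buffer control wells, in both duplicate plates, actives on both sides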;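 also: plate controls were assay buffer wells for no effect and DAMGO maximal-effect wells for full effect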
# TRPC4 ctr inh 2 – mouse TRPC4 off-target activity of TRPC6 modulators, second screen. shares compounds with TRPC6 inhibitor. HEK293 TRPC4/mu-opioid, membrane potential dye fluorescence; stimulated with maximal-effect DAMGO. inhibition, % at 10 µM. 2,400 compounds, 55% hits. AID 488928;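 active = drop in membrane potential signal beyond 5 SD of the control wells in both duplicate plates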;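 also: TRPC4 counter screen for TRPC6 hits run under conditions tuned for TRPC6 not TRPC4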
# TRPC6 inh conf – mouse TRPC6 inhibitor confirmation; 3,300 compounds, 43% hits; shares compounds with TRPC6 inhibitor; AID 488960; inhibition, % at 10 µM; HEK293-TRPC6, membrane potential dye, ACh-evoked depolarization;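 active = fluorescence ratio falls more than 5 SD below the full-stimulation control mean, in both duplicate runs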;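 also: integrated fluorescence ratio of peak minus minimum over baseline after agonist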
# TRPC6 act conf – confirmation of mouse TRPC6 activators; shares compounds with TRPC6 inhibitor; HEK293-TRPC6 membrane potential dye fluorescence, FDSS; activation, % at 10 µM; 2,800 compounds, 11% hits; AID 488961;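 active = ratio signal rise beyond 5 SD above unstimulated control wells' mean, seen in both duplicate runs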;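 also: plate controls were buffer EC0 wells for no effect and acetylcholine ECmax response for full effect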
# Numbers without * were called inactive; i = inactive; · = not tested or not shown; + = active, no number.
SMILES,TRPC4 potent,TRPC6 activator,TRPC4 inh,TRPC6 inhibitor,TRPC4 agonist,HEK293 MPD ctr-2,HEK293 MPD ctr 2-2,TRPC4 ctr mod,TRPC4 ctr inh 2,TRPC6 inh conf,TRPC6 act conf,others
N=c1c2c(-c3ccccc3)c(-c3ccccc3)n(Cc3ccco3)c2ncn1CCCO,i,i,i,-5.1*,i,149.5%*,i,20.0%*,76.0%*,i,·,
CCN(CC)CCn1c(NCc2nc3ccccc3n2Cc2ccccc2)nc2ccccc21,i,i,i,-7.1*,i,·,·,·,·,53.0%*,i,TRPC4 sel inh 2=36.5%*;TRPC4 spec=18.0%*;HEK293 MPD ctr 2-1=275.5%*;HEK293 MPD ctr-1=8.3%*
CCCNC(=O)N1CCC(C(=O)c2cccc(F)c2)CC1,i,i,i,i,i,·,·,·,·,·,·,
NC(=O)N/N=C/c1coc2ccc3ccccc3c2c1=O,i,i,i,-5.04*,i,-62.5%*,i,-16.0%*,i,i,i,
Cc1ccc2nc(N(CCCN(C)C)C(=O)c3ccc(Br)s3)sc2c1,i,i,i,i,i,·,·,·,·,·,·,
CC/C(=C/c1sc2ccccc2[n+]1CC)SC,i,i,i,i,i,·,·,·,·,·,·,
Cc1ccsc1/C=N/NC(=O)c1cccnc1,i,i,i,i,i,·,·,·,·,·,·,
Cc1ccc([N+](=O)[O-])cc1N=Nc1c(C)[nH]n(C(N)=S)c1=O,i,i,i,i,i,·,·,·,·,·,·,
Cc1cc(=O)oc2c(C)c(OCC(=O)NCCCn3ccnc3)ccc12,i,i,i,-6.56*,i,-192.0%*,i,-31.5%*,30.0%*,i,i,
O=C(Nc1cccnc1Cl)c1cccs1,i,i,i,-5.06*,i,i,i,i,i,i,i,
CN(Cc1cccc(Cl)c1Cl)c1ccc(S(=O)(=O)N2CCCCC2)cc1[N+](=O)[O-],i,i,i,i,i,·,·,·,·,·,·,
COC(=O)C1Cc2c([nH]c3ccccc23)C2(CCN(Cc3ccccc3)CC2)N1 (stereo not given),i,i,i,-7.49*,i,·,·,·,·,i,i,TRPC4 sel inh 2=47.0%*;TRPC4 spec=5.6%*;HEK293 MPD ctr 2-1=247.5%*;HEK293 MPD ctr-1=i
N=c1c2ccccc2nc2n1CCCCCCCCCCC2,i,i,i,-7.61*,i,·,·,·,·,i,·,TRPC4 sel inh 2=50.0%*;TRPC4 spec=17.1%*;HEK293 MPD ctr 2-1=253.5%*;HEK293 MPD ctr-1=18.3%*
Cc1cc(N2CCN(C)CC2)nc2ccc(NC(=S)NCCC(C)C)cc12,i,i,i,-6.22*,i,-110.5%*,i,-27.0%*,72.0%*,55.5%*,i,
O=c1c(O)c(-c2cccs2)oc2ccc(Cl)cc12,i,76.3*,i,i,i,+,i,326.5%*,82.5%*,i,334.0%*,
CCN(CC)CCNC(=O)c1ccc(NC(=O)c2cc(S(=O)(=O)N3CCCCC3)ccc2C)cc1,i,i,i,-5.26*,i,i,65.0%*,10.5%*,i,60.0%*,i,
COC(=O)C[C@H]1c2cc(C(F)(F)F)ccc2S(=O)(=O)N1C1CCCC1,i,i,·,i,i,·,·,·,·,·,·,
CCN(CC)c1ccc(CNc2nc3ccccc3n2CCN2CCCCC2)cc1,i,i,i,-5.91*,119*,i,i,31.5%*,97.0%*,51.5%*,i,
Cc1ccc(C(=O)CCNc2ccc(F)c(Cl)c2)o1,i,i,i,i,i,·,·,·,·,·,·,
COc1cc2ccccc2nn1,i,i,i,i,i,·,·,·,·,·,·,
Cc1ccc(C)c(NC2CCCCC2NS(=O)(=O)c2ccccc2)c1 (stereo not given),i,i,i,i,i,·,·,·,·,·,·,
O=C(c1ccccc1)c1ccc(C(=O)N2CCCC(C(F)(F)F)C2)cc1 (stereo not given),i,i,i,i,i,·,·,·,·,·,·,
CN1CCN(c2ccccc2NC(=O)COc2ccc(Br)cc2)CC1,i,i,i,-5.09*,i,i,i,17.5%*,i,i,i,
CCOc1cc(CNCC(C)C)cc(Cl)c1OCc1ccccc1,i,i,i,i,i,·,·,·,·,·,·,
COC(=O)Nc1cc(C)nc2ccccc12,i,i,i,i,i,·,·,·,·,·,·,
COC(=O)Cc1c[nH]c2cccc(OCC(O)CN(Cc3ccccc3)C(C)C)c12 (stereo not given),i,i,i,-7.2*,i,·,·,·,·,i,i,TRPC4 sel inh 2=71.5%*;TRPC4 spec=0.3%*;HEK293 MPD ctr 2-1=i;HEK293 MPD ctr-1=i
O=C(c1ccc(Cl)c(S(=O)(=O)Nc2ccc(F)cc2)c1)N1CCN(c2ccccn2)CC1,i,i,i,-10.2*,i,·,·,·,·,i,i,TRPC4 sel inh 2=i;TRPC4 spec=9.5%*;HEK293 MPD ctr 2-1=i;HEK293 MPD ctr-1=4.3%*
O=C(CN1CCCC1)Nc1c2c(nc3ccccc13)N(Cc1ccccc1)CC2,i,i,i,-6.1*,i,-311.5%*,i,-49.0%*,62.5%*,46.0%*,i,
O=S(=O)(Nc1nc2ccccc2[nH]1)c1ccc(Cl)cc1,i,i,i,-8.7*,i,·,·,·,·,51.7%*,i,TRPC4 sel inh 2=i;TRPC4 spec=i;HEK293 MPD ctr 2-1=i;HEK293 MPD ctr-1=i
